In one experiment the target is Coagulation factor X (Homo sapiens, UniProt P00742). The experiment in a line: Compound was evaluated for the inhibition of human Coagulation factor Xa.
The target of another experiment is T1, Serine protease 1 (Bos taurus, UniProt P00760).
T1 sequence (P00760 whole entry): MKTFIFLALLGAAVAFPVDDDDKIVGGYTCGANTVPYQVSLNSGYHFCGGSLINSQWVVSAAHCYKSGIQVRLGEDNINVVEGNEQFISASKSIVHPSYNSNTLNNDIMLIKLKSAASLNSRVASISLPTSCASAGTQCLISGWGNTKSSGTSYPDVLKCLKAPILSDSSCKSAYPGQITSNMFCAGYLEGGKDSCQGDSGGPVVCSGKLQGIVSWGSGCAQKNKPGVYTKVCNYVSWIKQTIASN
The experiment in a line: Inhibitory activity against bovine pancreatic trypsin. The essentials: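 Bovine trypsin at 1 nM final, with buffer 0.05 M Tris, 0.15 M NaCl, 0.1% PEG-8000, 0.02 M CaCl2, pH 7.5, room temperature. 30 min compound preincubation, then S-2765 at 250 μM final. 405 nm read continuously for 5 min. IC50 from initial rates; apparent Ki by Cheng-Prusoff, assuming competitive kinetics.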

A further experiment concerns the target Prothrombin (Homo sapiens, UniProt P00734). Put plainly: Inhibition of human thrombin. The essentials:
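Preincubated with compound 30 min, then Pefachrome TH at 50 μM final. p-Nitroanilide release followed at 405 nm for 5 min. IC50 from initial velocities; apparent Ki via Cheng-Prusoff, assuming competitive inhibition.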

Coagulation factor X, sequence (P00742 41-179 limits assumed): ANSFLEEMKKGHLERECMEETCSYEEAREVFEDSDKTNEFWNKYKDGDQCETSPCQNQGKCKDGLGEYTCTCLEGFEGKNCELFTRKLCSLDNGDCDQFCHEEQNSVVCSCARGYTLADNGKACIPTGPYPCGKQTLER
Coagulation factor X, sequence (P00742 235-488 limits assumed): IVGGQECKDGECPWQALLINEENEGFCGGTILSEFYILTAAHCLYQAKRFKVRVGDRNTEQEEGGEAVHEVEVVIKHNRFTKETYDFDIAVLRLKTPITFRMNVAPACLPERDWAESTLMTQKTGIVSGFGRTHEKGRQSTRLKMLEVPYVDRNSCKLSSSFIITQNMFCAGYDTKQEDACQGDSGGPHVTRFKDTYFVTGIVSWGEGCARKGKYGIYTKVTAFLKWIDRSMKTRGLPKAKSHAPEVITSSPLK

Turning to `COc1ccc2ccc(S(=O)(=O)N(Cc3cccs3)[C@H]3CCN(Cc4cccc(C(=N)N)c4)C3=O)cc2c1`, the Ki (usually the equilibrium dissociation constant of an inhibitor or competing ligand from its target) on Coagulation factor X is 34 nM; at Serine protease 1, 1940 nM; on Prothrombin, 970 nM.
For `N=C(N)c1cccc(CNC(=O)CNS(=O)(=O)c2ccc3ccccc3c2)c1`, in that order: 340 nM, 80 nM and 630 nM.
For `COc1ccc2ccc(S(=O)(=O)N(Cc3ccccn3)[C@H]3CCN(Cc4cccc(C(=N)N)c4)C3=O)cc2c1` the same measures were 31 nM, 1940 nM and 1160 nM.
For `N=C(N)c1cccc(CN2CC[C@H](NS(=O)(=O)c3ccc4ccc(O)cc4c3)C2=O)c1`, in that order: 500 nM, more than 2900 nM and more than 4000 nM.
For the compound `CCc1ccc2ccc(S(=O)(=O)N[C@H]3CCN(Cc4cccc(C(=N)N)c4)C3=O)cc2c1`, the Ki at Coagulation factor X was found to be 370 nM; at Serine protease 1, 1600 nM; on Prothrombin it was 1600 nM.
Turning to `N=C(N)c1cccc(CN2CCC[C@H](NS(=O)(=O)c3ccc4ccccc4c3)C2=O)c1`, the Ki on Coagulation factor X is 1300 nM; at Serine protease 1 it was more than 2900 nM; at Prothrombin it was more than 4000 nM.
On to `N=C(N)c1cccc(Cn2cc(CCc3ccc4ccccc4c3)c3ccccc32)c1`, for which the results for the Ki at Coagulation factor X, on Serine protease 1 and at Prothrombin were 900 nM, 2900 nM and more than 4000 nM, respectively.
For `N=C(N)c1cccc(CN2CC[C@H](NS(=O)(=O)c3ccc(Oc4ccccc4)cc3)C2=O)c1`, the Ki on Coagulation factor X is 380 nM; on Serine protease 1 it was more than 2900 nM; at Prothrombin, more than 4000 nM.
For `COc1ccc2ccc(S(=O)(=O)N(Cc3ccsc3)[C@H]3CCN(Cc4cccc(C(=N)N)c4)C3=O)cc2c1`, in that order: 19 nM, 1080 nM and 360 nM.
For `COc1cccc(-c2ccc(S(=O)(=O)N[C@H]3CCN(Cc4cccc(C(=N)N)c4)C3=O)cc2)c1` the same measures were 100 nM, more than 2900 nM and 2500 nM.
For `COc1ccc2ccc(S(=O)(=O)N(Cc3cc[nH]n3)[C@H]3CCN(Cc4cccc(C(=N)N)c4)C3=O)cc2c1`, the Ki on Coagulation factor X was determined as 21 nM; on Serine protease 1, 1390 nM; at Prothrombin, 1080 nM.
For `Cc1cccc(-c2ccc(S(=O)(=O)N[C@H]3CCN(Cc4cccc(C(=N)N)c4)C3=O)cc2)c1` the same measures were 120 nM, more than 2900 nM and more than 4000 nM.
On to `N=C(N)c1cccc(CN2C[C@@H](NS(=O)(=O)c3ccc4ccccc4c3)CC2=O)c1`, for which the Ki is 9800 nM on Coagulation factor X, more than 2900 nM on Serine protease 1 and more than 4000 nM on Prothrombin.
In the case of `COc1ccc2ccc(S(=O)(=O)N[C@H]3CCN(Cc4coc(C(=N)N)c4)C3=O)cc2c1`, the results for the Ki at Coagulation factor X, at Serine protease 1 and on Prothrombin were 180 nM, more than 2900 nM and more than 4000 nM, respectively.
For `N=C(N)c1cccc(CN2C[C@H](NS(=O)(=O)c3ccc4ccccc4c3)C2=O)c1` the same measures were 9900 nM, more than 2900 nM and more than 4000 nM.
For `N=C(N)c1cccc(CN2CCCC[C@H](NS(=O)(=O)c3ccc4ccccc4c3)C2=O)c1`, in that order: 7000 nM, more than 2900 nM and more than 4000 nM.
For `COc1ccc2ccc(S(=O)(=O)N(CC(=O)O)[C@H]3CCN(Cc4cccc(C(=N)N)c4)C3=O)cc2c1` the same measures were 120 nM, more than 2900 nM and more than 4000 nM.
On to `CCN([C@H]1CCN(Cc2cccc(C(=N)N)c2)C1=O)S(=O)(=O)c1ccc2ccc(OC)cc2c1`, for which the Ki on Coagulation factor X is 43 nM; at Serine protease 1, 1400 nM; at Prothrombin it was 880 nM.
For `COc1ccc2ccc(S(=O)(=O)N(CCC(N)=O)[C@H]3CCN(Cc4cccc(C(=N)N)c4)C3=O)cc2c1`, in that order: 56 nM, 2000 nM and 1500 nM.
For `N=C(N)c1cccc(CN2CC[C@H](NS(=O)(=O)c3ccc4ccccc4c3)C2)c1`, the Ki at Coagulation factor X was more than 10000 nM; on Serine protease 1 it was more than 2900 nM; on Prothrombin it was more than 4000 nM.
For `N=C(N)c1cccc(CN2CC[C@H](NS(=O)(=O)c3ccc(Cc4ccccc4)cc3)C2=O)c1`, in that order: 1100 nM, more than 2900 nM and more than 4000 nM.
Turning to `N=C(N)c1cccc(CN2CC[C@H](NS(=O)(=O)c3cccc4ccccc34)C2=O)c1`, the Ki is 750 nM at Coagulation factor X, more than 2900 nM at Serine protease 1 and more than 4000 nM on Prothrombin.
In the case of `N=C(N)c1cccc(CN2CC[C@H](NS(=O)(=O)c3ccc4cc(Cl)ccc4c3)C2=O)c1`, the Ki at Coagulation factor X was 70 nM; on Serine protease 1, more than 2900 nM; on Prothrombin it was 1500 nM.
For `CNc1ccc2ccc(S(=O)(=O)N[C@H]3CCN(Cc4cccc(C(=N)N)c4)C3=O)cc2c1`, the Ki at Coagulation factor X was 250 nM; at Serine protease 1, 1500 nM; on Prothrombin it was more than 4000 nM.
`N=C(N)c1cccc(CN2CC[C@H](NS(=O)(=O)c3ccc4ccc(Cl)cc4c3)C2=O)c1`: the Ki on Coagulation factor X was 78 nM; at Serine protease 1, 2000 nM; at Prothrombin it was 1200 nM.
As for `COc1ccccc1-c1ccc(S(=O)(=O)N[C@H]2CCN(Cc3cccc(C(=N)N)c3)C2=O)cc1`, the Ki at Coagulation factor X is 190 nM; on Serine protease 1, more than 2900 nM; at Prothrombin, more than 4000 nM.
Take `Cc1ccc2ccc(S(=O)(=O)N[C@H]3CCN(Cc4cccc(C(=N)N)c4)C3=O)cc2c1`: the Ki at Coagulation factor X was found to be 100 nM; on Serine protease 1 it was 1100 nM; at Prothrombin, 1340 nM.
For `COc1ccc2ccc(S(=O)(=O)N[C@H]3CCN(Cc4ccc(C(=N)N)cc4)C3=O)cc2c1`, in that order: 970 nM, 2300 nM and more than 4000 nM.
For `N=C(N)c1cccc(CN2CC[C@H](NS(=O)(=O)c3cccc(-c4ccccc4)c3)C2=O)c1` the same measures were 440 nM, more than 2900 nM and more than 4000 nM.
On to `COc1ccc2ccc(S(=O)(=O)N(Cc3ccccc3)[C@H]3CCN(Cc4cccc(C(=N)N)c4)C3=O)cc2c1`, for which the Ki at Coagulation factor X was 41 nM; on Serine protease 1 it was 1800 nM; at Prothrombin, 440 nM.
For `CCOc1ccc2ccc(S(=O)(=O)N[C@H]3CCN(Cc4cccc(C(=N)N)c4)C3=O)cc2c1`, the Ki on Coagulation factor X is 280 nM; at Serine protease 1, more than 2900 nM; on Prothrombin, 1900 nM.
With `COc1ccc2ccc(S(=O)(=O)N(CC(N)=O)[C@H]3CCN(Cc4cccc(C(=N)N)c4)C3=O)cc2c1`, the values for the Ki at Coagulation factor X, at Serine protease 1 and at Prothrombin were 25 nM, 1000 nM and 1440 nM, respectively.
For `COc1ccc2cc(S(=O)(=O)N[C@H]3CCN(Cc4cccc(C(=N)N)c4)C3=O)ccc2c1`, in that order: 1000 nM, more than 2900 nM and 900 nM.
With `COc1ccc2ccc(S(=O)(=O)N[C@H]3CCN(Cc4ccc(C(=N)N)s4)C3=O)cc2c1`, affinity at Coagulation factor X was put at a Ki of 220 nM.
Turning to `COc1ccc2ccc(S(=O)(=O)N[C@H]3CCN(Cc4ccc(C(=N)N)o4)C3=O)cc2c1`, the Ki is 570 nM at Coagulation factor X, more than 2900 nM at Serine protease 1 and more than 4000 nM on Prothrombin.
For `N=C(N)c1cccc(CN2CC[C@H](NS(=O)(=O)c3ccc4ccc(N)cc4c3)C2=O)c1`, in that order: 120 nM, 1300 nM and 2600 nM.

Source of the values: ChEMBL document CHEMBL1132151, “Design and structure-activity relationships of potent and selective inhibitors of blood coagulation factor Xa” (J Med Chem, 1999).
